Experiments:
92.1 cells [1] = experiment: Rescue assay, siRNA GNAQ knockdown in 92.1 cells; type: cell-based; details: 10 and 20 μmol/L; 72 h
Outline: (§1)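 Cells were transfected with siRNA against GNA11 (MP41) or GNAQ (92.1), or with a matching control siRNA. After 48 h, cells were reseeded at 3000 cells/well and cultured 18–24 h. They were then exposed to test compound for 72 h. CCK-8 was added for 2–4 h and absorbance read at 450 nm. Data are mean ± SEM, n = 3.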

[2] = Human liver microsome stability assay; type: in vitro ADME; details: liver microsomes, pH 7.4
Outline: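 Test compound (1 μmol/L) was preincubated for 5 min at 37 °C with human liver microsomes (0.5 mg/mL) in 100 mmol/L potassium phosphate, pH 7.4, with 5 mmol/L MgCl2. Reactions were started with 1 mmol/L NADPH. Aliquots were quenched with acetonitrile containing internal standard at 0, 5, 15, 30 and 45 min, centrifuged and analysed by LC–MS/MS for half-life and intrinsic clearance.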

[3] = system: MP41 cells (GNA11 Q209L mutation); experiment: Cell proliferation inhibition assay; type: cell-based; details: MP41, 72 h, read-out: Antiproliferation (IC50, μmol/L) MP41
Outline: (§2)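 Uveal melanoma cells were grown in RPMI-1640 with 10% FBS at 37 °C, 5% CO2. They were resuspended at 3 × 10^3 cells/mL, seeded and left overnight. Cells were exposed to a concentration series of test compound for 72 h. CCK-8 was added for 2–4 h and absorbance read at 450 nm. IC50 values were fitted from the curves and reported as mean ± SEM, n = 3.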

Gαq/11 [4] = target: Gαq/11 (Homo sapiens, UniProt P50148); experiment: Agonist; type: cell-based; details: HEK293-AT1R cells; different concentrations
Outline: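 HEK293 cells transiently co-transfected with AT1R, Gαq-RLuc8, unlabeled Gβ1 and Gγ2-Venus, replated 24 h after transfection and cultured overnight. Cells were pretreated 1 h with test compound at several concentrations, then AngII was added, followed by coelenterazine as luciferase substrate. BRET between Gα and Gβγ was read on a plate reader. Runs were in triplicate, mean ± SEM (n = 3).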

[5] = system: 92.1 cells (GNAQ Q209L mutation); experiment: Cell proliferation inhibition assay; type: cell-based; details: 72 h, read-out: Antiproliferation (IC50, μmol/L) 92.1
Outline: as §2

MP41 xenograft = MP41 xenograft model; type: in vivo, nude BALB/c nu/nu mice; details: 21 days
Outline: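 Nude BALB/c nu/nu mice (18–22 g, 6–8 weeks) bearing MP41 xenografts were randomised at n = 6/group. They received vehicle or test compound (5, 15 or 30 mg/kg/day) ip for 21 consecutive days. Body weight and tumour size were recorded every 2 days. Tumours were harvested on day 22 for weighing and H&E staining. Groups were compared by one-way ANOVA.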

92.1 cells [6] = experiment: Apoptosis assay by flow cytometry, 92.1; type: cell-based
MP41 cells [7] = experiment: Transwell migration assay, MP41; type: cell-based; details: 3, 10, and 20 μmol/L; 48 h
Outline: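 MP41 cells were seeded at 1 × 10^4 cells/well in Transwell upper chambers, with RPMI-1640 plus 20% FBS in the lower chamber, and left overnight. Test compound was added for 48 h. Cells left in the upper chamber were removed, and cells on the lower side were stained with crystal violet for 0.5 h and counted by microscope at ×40.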

92.1 cells [8] = experiment: Transwell migration assay, 92.1; type: cell-based; details: 3, 10, and 20 μmol/L; 48 h
CHO-M1 cells = experiment: Cytotoxicity on CHO-M1 cells; type: cell-based; details: CCK-8
MP41 cells [9] = experiment: Clonogenic; type: cell-based; details: 1 and 3 μmol/L; 9 days
Outline: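 MP41 cells were seeded at 4000 cells/well and left overnight. They were exposed to test compound for 9 days, with medium and compound renewed every three days. Colonies were fixed in 4% paraformaldehyde for 15 min, stained with crystal violet for 0.5 h and counted with a colony counter. Data are mean ± SEM, n = 3.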

phosphorylated YAP = experiment: Western blot of phosphorylated YAP in MP41 xenograft tumor tissues; type: in vivo, mice; details: testing dose
Outline: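 Nude BALB/c nu/nu mice (18–22 g, 6–8 weeks) bearing MP41 xenografts were randomised (n = 6/group) and dosed ip daily for 21 days (5, 15 or 30 mg/kg/day arms). Tumours were taken on Day 22 and lysed in RIPA with phosphatase and protease inhibitors. Lysates were spun at 15,000 rpm, 4 °C for 15 min, protein quantified by BCA, run on 8–12% SDS-PAGE, transferred to PVDF, blocked in 5% BSA and detected by ECL.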

MP41 cells [10] = experiment: Cell cycle analysis by flow cytometry, MP41; type: cell-based; details: 48 h
Outline: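 MP41 cells were seeded at 3 × 10^5 cells/well, left overnight, then exposed to test compound for 48 h. Cells were washed and fixed in 70% ethanol at 4 °C for 12 h. Staining with RNase (100 μg/mL) and PI (50 μg/mL) ran at 37 °C for 0.5 h. Phase distribution was read by flow cytometry. Data are mean ± SEM, n = 3.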

Gαq/11 [11] = experiment: IP1 accumulation assay; type: cell-based; details: CHO-M1 cells, mean ± SEM (n = 3)
[12] = system: cleaved caspase-7, Bcl-2, and Mcl-1; experiment: Western blot of apoptosis related proteins in UM cells; type: cell-based
Outline: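 Cells or xenograft tumour tissue were lysed in RIPA buffer with protease and phosphatase inhibitors. Lysates were cleared at 15,000 rpm, 4 °C for 15 min, and protein was quantified by BCA. Proteins were separated on 8%–12% SDS-PAGE, transferred to PVDF and blocked with 5% BSA. After primary and secondary antibodies, bands were detected by enhanced chemiluminescence.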

MP41 cells [13] = experiment: Rescue assay, siRNA GNA11 knockdown in MP41 cells; type: cell-based; details: 72 h
Outline: as §1

MP41 cells [14] = experiment: Transwell invasion assay, MP41; type: cell-based; details: 3, 10, and 20 μmol/L
Outline: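 MP41 cells (1 × 10^4/well) were placed in Transwell upper chambers, with RPMI-1640 plus 20% FBS in the lower chamber, and left overnight. Cells were then exposed to test compound for 48 h. Non-migrated cells in the upper chamber were removed. Cells in the lower chamber were stained with crystal violet for 0.5 h and counted by microscope at ×100. Data are mean ± SEM, n = 3.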

Chain of Gαq/11 (Homo sapiens, UniProt P50148) (P50148 whole entry): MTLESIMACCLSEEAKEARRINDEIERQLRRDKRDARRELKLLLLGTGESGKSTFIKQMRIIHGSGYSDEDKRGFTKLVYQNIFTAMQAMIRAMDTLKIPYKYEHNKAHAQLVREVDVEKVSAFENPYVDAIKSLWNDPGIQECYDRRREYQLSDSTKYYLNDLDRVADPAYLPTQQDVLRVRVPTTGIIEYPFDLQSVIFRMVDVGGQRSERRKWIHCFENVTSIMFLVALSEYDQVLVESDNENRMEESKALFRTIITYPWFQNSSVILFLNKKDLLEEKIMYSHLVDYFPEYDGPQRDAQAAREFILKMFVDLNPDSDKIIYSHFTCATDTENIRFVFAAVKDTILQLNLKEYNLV
Chain of Gαq/11 (Homo sapiens, UniProt P50148) (P62873 2-340 partner limits assumed): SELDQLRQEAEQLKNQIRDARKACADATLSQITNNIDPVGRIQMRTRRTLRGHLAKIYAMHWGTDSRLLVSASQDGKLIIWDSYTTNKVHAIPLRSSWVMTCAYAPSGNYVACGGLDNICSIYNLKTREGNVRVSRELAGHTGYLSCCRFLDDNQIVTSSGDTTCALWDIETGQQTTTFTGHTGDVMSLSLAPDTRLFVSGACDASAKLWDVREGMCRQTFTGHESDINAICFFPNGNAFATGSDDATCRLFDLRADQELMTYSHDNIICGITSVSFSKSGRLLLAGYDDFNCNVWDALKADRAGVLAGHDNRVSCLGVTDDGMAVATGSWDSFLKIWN
Chain of Gαq/11 (Homo sapiens, UniProt P50148) (P59768 2-68 partner limits assumed): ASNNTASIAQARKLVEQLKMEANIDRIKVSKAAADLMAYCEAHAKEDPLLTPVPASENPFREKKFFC

Q: Which “Antiproliferative activity on GNAQ knockdown 92.1 cells” value (92.1 cells [1]) does the source give for `CN1CCC[C@H]1CN1CCn2cc(-c3ccccc3)nc2[C@@H]1CC1CCCCC1` [GQ262] here?
A: Its value is “no inhibitory effect on proliferation”.

Q: What about the CLint scaled at 1 μmol/L [2] of the same molecule?
A: Its CLint scaled at 1 μmol/L is 30.2 mL/min/kg.

Q: And the half-life at 1 μmol/L [2]?
A: The half-life at 1 μmol/L was 57.5 min.

Q: And the IC50 [3]?
A: The IC50 was 5.1 ± 0.6 µmol/L.

Q: And the “Effect on AngII-induced BRET signals” value (Gαq/11 [4])?
A: The value was “dose-dependently inhibitory efficacy on BRET signals”.

Q: And the IC50 [5]?
A: The IC50 was 10.4 ± 0.1 µmol/L.

Q: What about the “Tumor growth inhibition (TGI)” value (MP41 xenograft; 5 mg/kg/day ip) of the same molecule?
A: Its value is 55.2%.

Q: And the “Tumor growth inhibition (TGI)” value (MP41 xenograft; 15 mg/kg/day ip)?
A: The value was 82.8%.

Q: What about the “Tumor growth inhibition (TGI)” value (MP41 xenograft; 30 mg/kg/day ip) of the same molecule?
A: Its value is 106.6%.

Q: And the “Body weight of the mice” value (MP41 xenograft; 5, 15, 30 mg/kg/day ip)?
A: Its value is “did not decline”.

Q: And the “Side effects during and after the treatment (H&E staining)” value (MP41 xenograft; 5, 15, 30 mg/kg/day ip)?
A: Its value is “did not observe manifest side effects”.

Q: What about the Apoptotic rate (92.1 cells [6]; 10 μmol/L) of the same molecule?
A: Its Apoptotic rate is 9.34%.

Q: And the Apoptotic rate (92.1 cells [6]; 20 μmol/L)?
A: The Apoptotic rate was 17.5%.

Q: And the MP41 cell migration (MP41 cells [7])?
A: The MP41 cell migration was “remarkably and dose-dependently inhibited”.

Q: What about the 92.1 cell migration (92.1 cells [8]) of the same molecule?
A: Its 92.1 cell migration is “remarkably and dose-dependently inhibited”.

Q: And the “Cell viability of CHO-M1 cells, 2 h” value (CHO-M1 cells; 2 h, 10 and 20 μmol/L)?
A: Its value is “did not impact the cell viability”.

Q: And the “Cell viability of CHO-M1 cells, 24 h” value (CHO-M1 cells; 24 h, up to 20 μmol/L)?
A: The value was “did not impact the cell viability”.

Q: What about the “Colony formation of MP41 cells” value (MP41 cells [9]) of the same molecule?
A: The value was “obviously blocked the colony formation”.

Q: What about the “Phosphorylated YAP expression in tumor tissues” value (phosphorylated YAP) of the same molecule?
A: Its value is “increased the accumulation of phosphorylated YAP”.

Q: And the “Cellular proportion in G0/G1 phase” value (MP41 cells [10]; 3 μmol/L)?
A: The value was 78.0%.

Q: And the “Cellular proportion in G0/G1 phase” value (MP41 cells [10]; 10 μmol/L)?
A: The value was 79.4%.

Q: What about the “IP1 inhibition at 10 μmol/L” value (Gαq/11 [11]) of the same molecule?
A: The value was 57.2 ± 1.9%.

Q: And the “Bcl-2 and Mcl-1 levels” value [12]?
A: Its value is “down-regulation”.

Q: And the “Cleaved caspase-7 level” value [12]?
A: The value was “up-regulation”.

Q: And the “Antiproliferative activity on MP41 (si#control)” value (MP41 cells [13]; 5 and 10 μmol/L)?
A: The value was “remarkable antiproliferative activity”.

Q: And the “Antiproliferative activity on MP41 (si#GNA11)” value (MP41 cells [13]; GNA11 knockdown)?
A: The value was “could not inhibit MP41 cell proliferation”.

Q: What about the MP41 cell invasion (MP41 cells [14]) of the same molecule?
A: Its MP41 cell invasion is “poor invasion”.

From PMC9366314 (Acta Pharmaceutica Sinica. B, 2022)
